# Measurements reported in PMC9399017 (European Journal of Drug Metabolism and Pharmacokinetics, 2022).
# Values joined by “and” are separate entries in the source; they are usually repeats but may differ in a detail not shown here. Identical values can stand only once.
# Experiments:
# [1] = tested on: major CYP isoenzymes, including CYP3A4; conditions: in vitro; cited from earlier work
# CYP3A = conditions: humans; cited from earlier work
# [2] = Population pharmacokinetic; type: in vivo, human (patients with advanced cancers); conditions: for Duration of constant (zero-order) release into depot, D1, capsule, Estimate (% RSE): hard gelatin capsule
# Summary of the method: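 Patients took immediate-release capsules or film-coated tablets orally. Sampling was intensive in cycle 1 and sparse for up to 5 cycles. Lithium-heparin blood was processed to plasma within about 30 min, protein-precipitated, and measured by validated LC-MS/MS (2.00‒500 ng/mL; LLOQ 2.00 ng/mL). FOCE-I mixed-effects fits tested 1–3-compartment models with fixed allometric weight exponents and per-cycle interoccasion variability. Percentiles came from bootstrap.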
# [3] = between-subject variability, NONMEM estimate
# [4] = between-subject variability, bootstrap
# [5] = final PopPK model, NONMEM estimate
smiles,measurement,setting,value
"C[C@]12CC[C@@H]3c4ccc(O)cc4C[C@@H](CCCCCCCCC[S+]([O-])CCCC(F)(F)C(F)(F)F)[C@H]3[C@@H]1CC[C@@H]2O (stereo partly drawn) [Fulvestrant, fulvestrant]",Inhibition of major CYP isoenzymes,[1],did not significantly inhibit
same,Change in exposure to a CYP3A substrate (midazolam),CYP3A,nor did it change the exposure
CNC(=O)c1cccc2cc(Oc3ccnc4cc(OCC5(N)CC5)c(OC)cc34)ccc12 [lucitanib],Dose proportionality (post hoc ETA versus dose),"[2]; 5 to 30 mg lucitanib, visual inspection",consistent with dose proportionality
same,Effect of co-administration of fulvestrant on lucitanib pharmacokinetics,[2]; 17 of 403 patients with concomitant fulvestrant,no effect
same,"Residual error (proportional), Estimate (% RSE)",[2]; NONMEM estimate,33.6% (2.30%)
same,"CL/F BSV (log-proportional), Estimate (% RSE)",[2]; [3],47.8% (5.69%)
same,"D1 BSV (log-proportional), Estimate (% RSE)",[2]; [3],60.1% (18.6%)
same,"Vc/F BSV (log-proportional), Estimate (% RSE)",[2]; [3],58.6% (6.97%)
same,"Vp/F BSV (log-proportional), Estimate (% RSE)",[2]; [3],76.7% (9.10%)
same,"CL/F BSV (log-proportional), Bootstrap median (2.5th, 97.5th percentile)",[2]; [4],"47.5% (42.8%, 53.2%)"
same,"D1 BSV (log-proportional), Bootstrap median (2.5th, 97.5th percentile)",[2]; [4],"58.7% (41.3%, 75.8%)"
same,"Vc/F BSV (log-proportional), Bootstrap median (2.5th, 97.5th percentile)",[2]; [4],"58.9% (51.3%, 67.5%)"
same,"Vp/F BSV (log-proportional), Bootstrap median (2.5th, 97.5th percentile)",[2]; [4],"75.2% (60.0%, 88.8%)"
same,"Residual error (proportional), Bootstrap median (2.5th, 97.5th percentile)",[2]; bootstrap,"33.5% (32.0%, 34.8%)"
same,"Duration of constant release into depot for capsule, D1, Bootstrap median (2.5th, 97.5th percentile)","[2]; capsule, nonparametric bootstrap","0.812 (0.629, 0.956) h"
same,Effect of concomitant proton pump inhibitors on lucitanib absorption,[2]; concomitant PPI,no clinically significant effect
same,"Ratio of F with concomitant PPI/without PPI, 95% CI","[2]; concomitant proton pump inhibitor, n = 152, not significant",0.83–1.08
same,Reduction in F with concomitant PPI (estimated effect size),"[2]; concomitant proton pump inhibitor, not clinically significant",6.5%
same,"CL/F and Vc/F correlation, Estimate (% RSE)","[2]; correlation of random effects, NONMEM estimate",0.596 (6.30%)
same,"CL/F and Vc/F correlation, Bootstrap median (2.5th, 97.5th percentile)","[2]; correlation of random effects, bootstrap","0.595 (0.469, 0.721)"
same,"Duration of zero-order release, D1, tablet","[2]; film-coated tablet, final PopPK model",0.243 h
same,"Apparent central volume, Vc/F, Estimate (% RSE)",[2]; [5],63.8 (5.08%) L/70 kg
same,"Apparent distribution clearance, Q/F, Estimate (% RSE)",[2]; [5],6.23 (8.41%) L/h/70 kg
same,"Apparent peripheral volume, Vp/F, Estimate (% RSE)",[2]; [5],69.1 (6.81%) L/70 kg
same,"Effect of formulation on D1 (tablet to capsule ratio), Estimate (% RSE)",[2]; [5],0.299 (19.4%)
same,"First-order absorption rate constant, Ka, Estimate (% RSE)",[2]; [5],4.86 1/h and 4.86 (12.6%) 1/h
same,"Apparent clearance, CL/F, Estimate (% RSE)","[2]; final PopPK model, NONMEM estimate, oral 5-30 mg QD, 403 patients",1.90 (2.75%) L/h/70 kg
same,"Duration of constant (zero-order) release into depot, D1, capsule, Estimate (% RSE)",[2]; final PopPK model,0.814 (22.2%) h
same,"Duration of constant (zero-order) release into depot, D1, capsule, Estimate (% RSE)","[2]; final PopPK model, listed as Lucitanib",0.814 h
same,half-life,"[2]; human, plasma, oral",8.58 min
same,"Apparent central volume, Vc/F, Bootstrap median (2.5th, 97.5th percentile)",[2]; nonparametric bootstrap,"63.4 (57.3, 70.6) L/70 kg"
same,"Apparent distribution clearance, Q/F, Bootstrap median (2.5th, 97.5th percentile)",[2]; nonparametric bootstrap,"6.30 (5.29, 7.72) L/h/70 kg"
same,"Apparent peripheral volume, Vp/F, Bootstrap median (2.5th, 97.5th percentile)",[2]; nonparametric bootstrap,"68.9 (61.0, 79.1) L/70 kg"
same,"Effect of formulation on D1 (tablet to capsule ratio), Bootstrap median (2.5th, 97.5th percentile)",[2]; nonparametric bootstrap,"0.343 (0.178, 0.630)"
same,"First-order absorption rate constant, Ka, Bootstrap median (2.5th, 97.5th percentile)",[2]; nonparametric bootstrap,"4.77 (2.94, 8.21) 1/h"
same,"Apparent clearance, CL/F, Bootstrap median (2.5th, 97.5th percentile)","[2]; nonparametric bootstrap, 1000 replicates","1.90 (1.80, 2.00) L/h/70 kg"
same,Variance in Vc/F explained by body weight,[2]; present dataset,11%
same,"D1 values, both immediate-release formulations",[2]; tablet and capsule,< 1 h
same,D1 shorter for tablets versus capsules,[2]; tablet vs capsule,70%
